Laboratory results published in ChEMBL document CHEMBL4350976, “Sequence modification of heptapeptide selected by phage display as homing device for HT-29 colon cancer cells to improve the anti-tumour activity of drug delivery systems” (Eur J Med Chem, 2019).
Where a SMILES comes first, the peptide text is derived from it. The star is where a group is joined. X1 = COc1cccc2c1C(=O)c1c(O)c3c(c(O)c1C2=O)C[C@@](O)(/C(C)=N/OCC(=O)*)C[C@@H]3O[C@H]1C[C@H](N)[C@H](O)[C@H](C)O1

How the values were obtained:
[1] = Stability in human plasma assessed as parent compound remaining at 30 uM measured after 1 hr by LC/MS analysis; type: ADME, cell-free
Method in brief: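 Conjugates were incubated in 90% human plasma from a healthy volunteer. Samples were taken at 0, 5 and 60 min and analysed by HPLC-MS.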

[2] = Drug metabolism in rat liver lysosomes homogenate assessed as Dau-containing metabolite formation at 0.05 ug/ul after 24 hrs by LC-MS analysis; type: ADME, subcellular, Lysosome; details: tissue homogenate
Method in brief: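 Conjugates and rat liver lysosomal homogenate were each used at 0.05 µg/µL. Samples were taken at 0, 1, 3, 6 and 24 h. Metabolites were identified by LC-MS on a C18 column with a formic acid/acetonitrile gradient.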

U-87 MG = experiment: Cytostatic activity against human U87 cells preincubated for 24 hrs under serum free condition followed by compound washout and further incubation for 48 hrs in presence of serum by MTT assay; type: functional, cell-based, U-87MG ATCC
Method in brief: (§1)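 Cells were grown at 37 °C in 5% CO2 in medium with 10% heat-inactivated FBS (20% for OVCAR-3) plus penicillin/streptomycin. The medium was RPMI-1640 for most lines, DMEM for U-87 MG and MRC-5, and IMDM for PE/CA-PJ lines. Seeding was 3×10^3–10×10^3 cells per well. Cells had 24 h compound exposure, a wash, and 48 h further culture. Read-out was MTT, normalized to untreated cells and fitted by nonlinear regression for IC50.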

MDA-MB-231 = experiment: Cytostatic activity against human MDA-MB-231 cells preincubated for 24 hrs under serum free condition followed by compound washout and further incubation for 48 hrs in presence of serum by MTT assay; type: functional, cell-based; method in brief: as §1
4T1 = experiment: Cytostatic activity against mouse 4T1 cells preincubated for 24 hrs under serum free condition followed by compound washout and further incubation for 48 hrs in presence of serum by MTT assay; type: functional, cell-based; method in brief: as §1
CT26.WT [3] = experiment: Cytostatic activity against mouse CT26.WT cells preincubated for 24 hrs under serum free condition followed by compound washout and further incubation for 48 hrs in presence of serum by MTT assay; type: functional, cell-based; method in brief: as §1
A2058 [4] = experiment: Cytostatic activity against human A2058 cells preincubated for 24 hrs under serum free condition followed by compound washout and further incubation for 48 hrs in presence of serum by MTT assay; type: functional, cell-based; method in brief: as §1
[5] = Cytostatic activity against human M24 cells preincubated for 24 hrs under serum free condition followed by compound washout and further incubation for 48 hrs in presence of serum by MTT assay; type: functional, cell-based; method in brief: as §1
[6] = Cytostatic activity against human WM983B cells preincubated for 24 hrs under serum free condition followed by compound washout and further incubation for 48 hrs in presence of serum by MTT assay; type: functional, cell-based; method in brief: as §1
B16 [7] = experiment: Cytostatic activity against mouse B16 cells preincubated for 24 hrs under serum free condition followed by compound washout and further incubation for 48 hrs in presence of serum by MTT assay; type: functional, cell-based; method in brief: as §1
[8] = Cytostatic activity against human PECAPJ41 cells preincubated for 24 hrs under serum free condition followed by compound washout and further incubation for 48 hrs in presence of serum by MTT assay; type: functional, cell-based; method in brief: as §1
OVCAR-3 = experiment: Cytostatic activity against human OVCAR3 cells preincubated for 24 hrs under serum free condition followed by compound washout and further incubation for 48 hrs in presence of serum by MTT assay; type: functional, cell-based; method in brief: as §1
[9] = Drug uptake in mitochondria of human HT-29 cells assessed as increase in fluorescence at 50 uM after 30 mins by MitoTracker deep red staining based confocal microscopic analysis; type: ADME; details: ht-29, 0.5 h
Method in brief: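 HT-29 cells were exposed to 50 µM conjugate for 30 min before imaging. Lysosomes were stained with LysoTracker Deep Red and mitochondria with MitoTracker Deep Red. Confocal imaging detected Dau at 550–600 nm.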

HT-29 [10] = experiment: Potency index, ratio of compound IC50 to Daunomycin IC50 for human HT-29 cells preincubated for 24 hrs under serum free condition followed by compound washout and further incubation for 48 hrs in presence of serum by MTT assay; type: functional
WiDr = experiment: Potency index, ratio of compound IC50 to Daunomycin IC50 for human WiDr cells preincubated for 24 hrs under serum free condition followed by compound washout and further incubation for 48 hrs in presence of serum by MTT assay; type: functional
CT26.WT [11] = experiment: Potency index, ratio of compound IC50 to Daunomycin IC50 for mouse CT26.WT cells preincubated for 24 hrs under serum free condition followed by compound washout and further incubation for 48 hrs in presence of serum by MTT assay; type: functional
A549 = experiment: Potency index, ratio of compound IC50 to Daunomycin IC50 for human A549 cells preincubated for 24 hrs under serum free condition followed by compound washout and further incubation for 48 hrs in presence of serum by MTT assay; type: functional
NCI-H1650 = experiment: Potency index, ratio of compound IC50 to Daunomycin IC50 for human NCI-H1650 cells preincubated for 24 hrs under serum free condition followed by compound washout and further incubation for 48 hrs in presence of serum by MTT assay; type: functional
A2058 [12] = experiment: Potency index, ratio of compound IC50 to Daunomycin IC50 for human A2058 cells preincubated for 24 hrs under serum free condition followed by compound washout and further incubation for 48 hrs in presence of serum by MTT assay; type: functional
[13] = Potency index, ratio of compound IC50 to Daunomycin IC50 for human M24 cells preincubated for 24 hrs under serum free condition followed by compound washout and further incubation for 48 hrs in presence of serum by MTT assay; type: functional
[14] = Potency index, ratio of compound IC50 to Daunomycin IC50 for human WM983B cells preincubated for 24 hrs under serum free condition followed by compound washout and further incubation for 48 hrs in presence of serum by MTT assay; type: functional
B16 [15] = experiment: Potency index, ratio of compound IC50 to Daunomycin IC50 for mouse B16 cells preincubated for 24 hrs under serum free condition followed by compound washout and further incubation for 48 hrs in presence of serum by MTT assay; type: functional
HT-29 [16] = experiment: Antitumor activity against human HT-29 cells xenografted in SCID mouse assessed as tumor growth inhibition by measuring decrease in tumor weight at 38.3 mg/kg, ip administered thrice in first week and twice in second week (on days 13, 16, 20, 23 and 27) starting from 13 days post inoculation measured at day 30 post inoculation relative to control; type: functional; details: HT-29, ip
Method in brief: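 Orthotopic HT-29 tumours in female SCID mice aged 6–8 weeks (22–27 g), 8 per group. Conjugates were given i.p. in water for injection at 10 mg/kg Dau content on days 13, 16, 20, 23 and 27. The study ended on day 30. Tumours were weighed against solvent controls, and livers were weighed as a toxicity read-out.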

HT-29 [17] = experiment: Antitumor activity against human HT-29 cells xenografted in SCID mouse assessed as decrease in number of Ki-67 positive cells measured as proliferation index at 38.3 mg/kg, ip administered thrice in first week (on days 13, 16, 20, 23 and 27) and twice in second week starting from 13 days post inoculation measured at day 30 post inoculation by KI-67-staining based light microscopic analysis (reference value: 100%); type: functional; design: scale not given: the % may be the effect or the level left
Method in brief: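 Tumours from the SCID HT-29 orthotopic study were formalin-fixed and paraffin-embedded, cut at 2 µm, and given citrate pH 6 retrieval at 98 °C for 40 min. They were stained with anti-human Ki-67 (1:40, 1 h RT), then a biotinylated link, HRP polymer and AEC. Ki-67+ cells were counted in 5 fields per tumour at 40× magnification. The proliferation index is the % positive cells.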

[18] = Stability in 2.5% fetal bovine serum containing medium at 30 uM measured after 24 hrs by LC/MS analysis; type: ADME, cell-free, Bos taurus; details: cattle
Method in brief: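 Conjugates (30 μM) were incubated at 37 °C in medium containing 2.5% FBS. Samples were taken at 0, 3, 6 and 24 h, quenched with acetic acid, lyophilised, desalted on C18 spin columns and analysed by LC-MS. Cleavage products were identified by mass.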

## COc1cccc2c1C(=O)c1c(O)c3c(c(O)c1C2=O)C[C@@](O)(/C(C)=N/OCC(=O)N[C@@H](CC(C)C)C(=O)N[C@@H](CCCNC(=N)N)C(=O)N[C@@H](CCCNC(=N)N)C(=O)N[C@@H](Cc1ccc(O)cc1)C(=O)N[C@H](C(=O)N[C@@H](Cc1cnc[nH]1)C(=O)N[C@@H](CC(C)C)C(=O)N[C@@H](Cc1ccccc1)C(=O)N[C@@H](Cc1ccc(O)cc1)C(=O)N[C@@H](C)C(=O)N[C@H](C(N)=O)[C@@H](C)O)C(C)C)C[C@@H]3O[C@H]1C[C@H](N)[C@H](O)[C@H](C)O1 (X1-LRRYVHLFYAT-NH2)
[1]
  Stability: Stable
[2]
  Drug metabolism: Metabolite_Detected
U-87 MG
  IC50: 6.6 µM
MDA-MB-231
  IC50: 4.6 µM
4T1
  IC50: 11.6 µM
CT26.WT [3]
  IC50: 8.3 µM
A2058 [4]
  IC50: 3.5 µM
[5]
  IC50: 5.8 µM
[6]
  IC50: 5.1 µM
B16 [7]
  IC50: 3000 nM
[8]
  IC50: 4.3 µM
OVCAR-3
  IC50: 11.3 µM
[9]
  Drug uptake: Not Active
HT-29 [10]
  Ratio IC50: 57.1
WiDr
  Ratio IC50: 62.8
CT26.WT [11]
  Ratio IC50: 66
A549
  Ratio IC50: 86.1
NCI-H1650
  Ratio IC50: 60.1
A2058 [12]
  Ratio IC50: 104.5
[13]
  Ratio IC50: 61.7
[14]
  Ratio IC50: 114.6
B16 [15]
  Ratio IC50: 335.4
HT-29 [16]
  inhibition in vivo at 38.3 mg/kg: 89%
HT-29 [17]
  Activity: 58%
[18]
  Stability: Stable
